From ChEMBL document CHEMBL2086363, “Lipophilic Isosteres of a π-π Stacking Interaction: New Inhibitors of the Bcl-2-Bak Protein-Protein Interaction” (ACS Med Chem Lett, 2012)
pEC50, pIC50: −log10 of the molar value.

What was measured:
[1] = molecular target: MCL1-BAK1 complex (Homo sapiens, UniProt Q07820); test: Inhibition of Mcl1-BAK interaction; format: protein-complex assay
[2] = molecular target: Apoptosis regulator Bcl-2/Bcl-2 homologous antagonist/killer (Homo sapiens, UniProt P10415); test: Inhibition of Bcl2-BAK interaction after 1 hr by surface plasmon resonance assay; format: protein assay
Outline: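 SPR measurement of Bcl-2–Bak binding inhibition. Each value is the average of at least two measurements, with duplicate EC50 values generated in each assay.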

[3] = Clearance in Sprague-Dawley rat at 1 mg/kg, iv and 10 mg/kg, po; format: ADME, organism-based; settings: in vivo
[4] = Oral bioavailability in Sprague-Dawley rat at 10 mg/kg; format: ADME, organism-based; settings: in vivo
[5] = Volume of distribution at steady state in Sprague-Dawley rat at 1 mg/kg, iv and 10 mg/kg, po; format: ADME, organism-based; settings: in vivo, read-out: Vdss
[6] = Half life in Sprague-Dawley rat at 1 mg/kg, iv and 10 mg/kg, po; format: ADME, organism-based; settings: in vivo
[7] = molecular target: Bcl-xL/BAK (Homo sapiens, UniProt Q07817); test: Inhibition of Bcl-XL-BAK interaction; format: protein assay
[8] = Selectivity ratio of EC50 for Bcl-XL-BAK interaction to EC50 for Bcl2-BAK interaction

Chain of MCL1-BAK1 complex (Q07820 whole entry): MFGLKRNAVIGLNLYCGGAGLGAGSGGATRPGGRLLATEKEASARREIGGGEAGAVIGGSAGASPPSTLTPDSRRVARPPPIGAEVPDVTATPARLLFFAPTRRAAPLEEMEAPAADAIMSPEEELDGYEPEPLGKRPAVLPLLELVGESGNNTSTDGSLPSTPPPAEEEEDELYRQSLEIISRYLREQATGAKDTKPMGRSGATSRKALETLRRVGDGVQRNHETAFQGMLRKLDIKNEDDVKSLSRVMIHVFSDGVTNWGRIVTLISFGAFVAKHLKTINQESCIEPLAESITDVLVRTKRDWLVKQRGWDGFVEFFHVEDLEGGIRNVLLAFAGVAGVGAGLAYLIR
Chain of MCL1-BAK1 complex (Q16611 whole entry, further chain): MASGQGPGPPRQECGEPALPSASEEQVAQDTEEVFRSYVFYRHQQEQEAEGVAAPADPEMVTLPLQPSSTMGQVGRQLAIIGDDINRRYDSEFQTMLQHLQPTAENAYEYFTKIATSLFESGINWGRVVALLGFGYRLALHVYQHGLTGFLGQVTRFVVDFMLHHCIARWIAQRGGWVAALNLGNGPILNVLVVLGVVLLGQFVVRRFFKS
Chain of Bcl-xL/BAK (Q07817 whole entry): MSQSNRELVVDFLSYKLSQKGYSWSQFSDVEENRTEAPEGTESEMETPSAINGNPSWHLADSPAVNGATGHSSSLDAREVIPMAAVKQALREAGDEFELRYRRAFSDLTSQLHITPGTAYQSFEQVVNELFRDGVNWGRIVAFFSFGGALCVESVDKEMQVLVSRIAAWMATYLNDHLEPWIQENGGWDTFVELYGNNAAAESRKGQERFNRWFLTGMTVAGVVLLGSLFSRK
Chain of Bcl-xL/BAK (Q16611 whole entry, further chain): as the sequence (Q16611 whole entry, further chain) above
Chain of Apoptosis regulator Bcl-2/Bcl-2 homologous antagonist/killer (P10415 whole entry): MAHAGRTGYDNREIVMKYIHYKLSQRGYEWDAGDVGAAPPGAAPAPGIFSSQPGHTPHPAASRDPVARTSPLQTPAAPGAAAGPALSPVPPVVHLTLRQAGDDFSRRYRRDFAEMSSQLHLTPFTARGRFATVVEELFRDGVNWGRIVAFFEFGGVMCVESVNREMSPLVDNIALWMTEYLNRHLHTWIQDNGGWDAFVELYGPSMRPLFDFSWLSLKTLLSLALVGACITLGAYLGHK
Chain of Apoptosis regulator Bcl-2/Bcl-2 homologous antagonist/killer (Q16611 whole entry, further chain): as the sequence (Q16611 whole entry, further chain) above

Compound | pIC50 [1] | pEC50 [2] | also measured
CC1(C)[C@@]2(C)CC[C@H](CS(=O)(=O)NC(=O)c3ccc(N4CCN(Cc5ccccc5-c5ccc(Cl)cc5)CC4)cc3)[C@]1(C)C2 | < 4.30 | 6.25 | –
CC12CC3CC(C1)CC(CS(=O)(=O)NC(=O)c1ccc(N4CCN(Cc5ccccc5-c5ccc(Cl)cc5)CC4)cc1)(C3)C2 | – | 5.96 | –
CCS(=O)(=O)NC(=O)c1ccc(N2CCN(Cc3ccccc3-c3ccc(Cl)cc3)CC2)cc1 | < 4.30 | 5.27 | –
O=C(NS(=O)(=O)CC12CC3CC(CC(O)(C3)C1)C2)c1ccc(N2CCN(Cc3ccccc3-c3ccc(Cl)cc3)CC2)cc1 | – | 6.52 | clearance [3]: 16 mL/min/kg; bioavailability [4]: > 100%; Vd [5]: 1.2 L/kg; half-life [6]: 1.3 h
O=C(NS(=O)(=O)CC12CC3CC(CC1C3)C2)c1ccc(N2CCN(Cc3ccccc3-c3ccc(Cl)cc3)CC2)cc1 | < 4.30 | 5.58 | –
CC(=O)NC12CC3CC(CC(CS(=O)(=O)NC(=O)c4ccc(N5CCN(Cc6ccccc6-c6ccc(Cl)cc6)CC5)cc4)(C3)C1)C2 | – | 6.64 | –
O=C(NS(=O)(=O)CC12CC3CC(C1)CC(c1ccccc1)(C3)C2)c1ccc(N2CCN(Cc3ccccc3-c3ccc(Cl)cc3)CC2)cc1 | – | 5.71 | –
O=C(NS(=O)(=O)CC12CC3CC(C1)CC(NC(=O)C1CC1)(C3)C2)c1ccc(N2CCN(Cc3ccccc3-c3ccc(Cl)cc3)CC2)cc1 | – | 6.68 | –
CC(C)C(=O)NC12CC3CC(CC(CS(=O)(=O)NC(=O)c4ccc(N5CCN(Cc6ccccc6-c6ccc(Cl)cc6)CC5)cc4)(C3)C1)C2 | – | 6.80 | –
O=C(NS(=O)(=O)CCC12CC3CC(CC(C3)C1)C2)c1ccc(N2CCN(Cc3ccccc3-c3ccc(Cl)cc3)CC2)cc1 | < 4.30 | 5.55 | –
CC1(C)C2CC[C@]1(CS(=O)(=O)NC(=O)c1ccc(N3CCN(Cc4ccccc4-c4ccc(Cl)cc4)CC3)cc1)C(=O)C2 | < 4.30 | 5.99 | –
CC(C)(C)S(=O)(=O)NC(=O)c1ccc(N2CCN(Cc3ccccc3-c3ccc(Cl)cc3)CC2)cc1 | < 4.30 | < 4.80 | –
CC1(C)C2CC[C@@]1(CS(=O)(=O)NC(=O)c1ccc(N3CCN(Cc4ccccc4-c4ccc(Cl)cc4)CC3)cc1)C(=O)C2 | < 4.30 | 5.83 | –
O=C(NS(=O)(=O)C12CC3CC(CC(C3)C1)C2)c1ccc(N2CCN(Cc3ccccc3-c3ccc(Cl)cc3)CC2)cc1 | < 4.30 | < 4.80 | –
O=C(NS(=O)(=O)CC12CC3CC(C1)CC(OCCN1CCOCC1)(C3)C2)c1ccc(N2CCN(Cc3ccccc3-c3ccc(Cl)cc3)CC2)cc1 | – | 6.51 | –
CC1(C)[C@]2(C)CC[C@@H](CS(=O)(=O)NC(=O)c3ccc(N4CCN(Cc5ccccc5-c5ccc(Cl)cc5)CC4)cc3)[C@@]1(C)C2 | < 4.30 | 6.38 | pEC50 [7]: 6.24
O=C(NS(=O)(=O)CC12CC3CC(CC(F)(C3)C1)C2)c1ccc(N2CCN(Cc3ccccc3-c3ccc(Cl)cc3)CC2)cc1 | – | 6.32 | –
CS(=O)(=O)NC(=O)c1ccc(N2CCN(Cc3ccccc3-c3ccc(Cl)cc3)CC2)cc1 | < 4.30 | 5.06 | –
O=C(NS(=O)(=O)CC12CC3CC(CC(Br)(C3)C1)C2)c1ccc(N2CCN(Cc3ccccc3-c3ccc(Cl)cc3)CC2)cc1 | – | 6.17 | –
O=C(NS(=O)(=O)CC12CC3CCC(CC(C3)C1)C2)c1ccc(N2CCN(Cc3ccccc3-c3ccc(Cl)cc3)CC2)cc1 | < 4.30 | 6.92 | pEC50 [7]: 6.66
O=C(NS(=O)(=O)CC12CC3CC(CC(C3)C1)C2)c1ccc(N2CCN(Cc3ccccc3-c3ccc(Cl)cc3)CC2)cc1 | < 4.30 | 6.17 | clearance [3]: 6 mL/min/kg; bioavailability [4]: 66%; Vd [5]: 0.7 L/kg; Ratio EC50 [8]: 4.3; half-life [6]: 1.3 h; pEC50 [7]: 5.55
O=C(NS(=O)(=O)NC12CC3CC(CC(C3)C1)C2)c1ccc(N2CCN(Cc3ccccc3-c3ccc(Cl)cc3)CC2)cc1 | < 4.30 | 5.68 | –
CC(C)(C)C(=O)NC12CC3CC(CC(CS(=O)(=O)NC(=O)c4ccc(N5CCN(Cc6ccccc6-c6ccc(Cl)cc6)CC5)cc4)(C3)C1)C2 | – | 6.28 | –
